Experimental data published in ChEMBL document CHEMBL1148815, “New series of antiprion compounds: pyrazolone derivatives have the potent activity of inhibiting protease-resistant prion protein accumulation” (J Med Chem, 2007).

Test system: not listed separately
Assay: Superoxide dismutase like activity assessed as inhibition of WST1 tetrazolium formation at 1 mM
Format: functional
Set-up: scale not given: the % may be the effect or the level left
Details: not given
How it was run: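 Xanthine-based photometric kit assay with WST-1 tetrazolium salt. Compound was tested at 1 mM.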

| SMILES | Activity [%] |
| --- | --- |
| O=C1CC(c2ccc([N+](=O)[O-])cc2)=NN1c1ccccc1 | 1.8 |
| CC1=NN(c2ccccc2)C(=O)C1 [EDARAVONE] | 0.6 |
| O=C(NC1=NN(c2ccccc2)C(=O)C1)Oc1ccccc1 | 5.6 |
| O=C1CC(C(F)(F)F)=NN1c1ccccc1 | 13.4 |
| O=C(NC1=NN(c2ccccc2)C(=O)C1)c1ccccc1 | 9.2 |
| CC1=NN(c2ccccc2)C(=O)C1C1CC1 (stereo not drawn) | 15.9 |

Test system: not listed separately
Assay: Antiprion activity in F3 cells assessed as inhibition of protease-resistant prion protein accumulation
Format: functional, cell-based
Details: Mus musculus, N2a #58 F3
How it was run: (§1)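 Mouse N2a cells carrying RML scrapie (ScN2a) or N2a#58 cells carrying Fukuoka-1 (F3), grown in Opti-MEM with 10% FBS. Compound added at passage (10% confluency), cells grown to confluence over 3–4 days, then lysed. Lysates digested with 10 µg/mL proteinase K for 30 min at 37 °C. PrP-res detected by SDS-PAGE/immunoblot with SAF83. IC50 is the concentration halving PrP-res relative to control.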

| SMILES | IC50 [nM] |
| --- | --- |
| C=C(C)C1=NN(c2ccccc2)C(=O)C1 | 794 |
| COC(=O)NC1=NN(c2ccccc2)C(=O)C1 | 501 |
| O=C1CC(c2ccc([N+](=O)[O-])cc2)=NN1c1ccccc1 | 3 |
| CC1=NN(c2ccccc2)C(=O)C1c1ccccc1 (stereo not drawn) | 1 |
| O=C1CC(C(F)(F)F)=NN1c1ccccc1 | 631 |
| O=C(NC1=NN(c2ccccc2)C(=O)C1)c1ccccc1 | 1260 |
| O=C(NC1=NN(c2ccccc2)C(=O)C1)NC1CCCC1 | 158 |
| CC1=NN(c2ccccc2)C(=O)C1CC(C)C (stereo not drawn) | 16 |
| CC1=NN(c2ccccc2)C(=O)C1c1ccccn1 (stereo not drawn) | 631 |
| O=C(Nc1ccccc1)C1=NN(c2ccccc2)C(=O)C1 | 1580 |
| CC1=NN(c2ccccc2)C(=O)C1C(=O)c1ccccc1 (stereo not drawn) | 1000 |
| CC1=NN(C2CCCCC2)C(=O)C1 | 25 |

Test system: ScN2a
Assay: Cytotoxicity against mouse ScN2a cells by MTT assay
Format: cell-based
Details: not given

| SMILES | Activity [nM] |
| --- | --- |
| C=C(C)C1=NN(c2ccccc2)C(=O)C1 | > 1000 |
| COC(=O)NC1=NN(c2ccccc2)C(=O)C1 | > 1000 |
| O=C1CC(c2ccc([N+](=O)[O-])cc2)=NN1c1ccccc1 | > 1000 |
| COc1ccc(C2=NN(c3ccccc3)C(=O)C2)cc1 | > 100 |
| O=C(NC1=NN(c2ccccc2)C(=O)C1)Oc1ccccc1 | > 1000 |
| CC1=NN(c2ccccc2)C(=O)C1c1ccccc1 (stereo not drawn) | > 100 |
| O=C1CC(Cc2ccccc2)=NN1c1ccccc1 | > 1000 |
| O=C1CC(C(F)(F)F)=NN1c1ccccc1 | > 1000 |
| O=C(NC1=NN(c2ccccc2)C(=O)C1)c1ccccc1 | > 1000 |
| O=C(NC1=NN(c2ccccc2)C(=O)C1)NC1CCCC1 | > 1000 |
| CC1=NN(c2ccccc2)C(=O)C1CC(C)C (stereo not drawn) | > 1000 |
| O=C1CC(c2ccccc2)=NN1c1ccccc1 | > 100 |
| CC1=NN(c2ccccc2)C(=O)C1c1ccccn1 (stereo not drawn) | > 1000 |
| COc1ccc(N2N=C(C)CC2=O)cc1 | > 100 |
| CC1=NN(c2ccc(Cl)cc2)C(=O)C1 | > 100 |
| O=C(Nc1ccccc1)C1=NN(c2ccccc2)C(=O)C1 | > 1000 |
| CC1=NN(c2ccccc2)C(=O)C1C(=O)c1ccccc1 (stereo not drawn) | > 1000 |
| CC1=NN(C2CCCCC2)C(=O)C1 | > 1000 |
| CC1=NN(c2ccccc2)C(=O)C1C1CC1 (stereo not drawn) | > 1000 |

Test system: not listed separately
Assay: Superoxide dismutase like activity assessed as inhibition of WST1 tetrazolium formation at 1 mM in presence of 2 mM Cu(II)
Format: functional
Set-up: scale not given: the % may be the effect or the level left
Details: not given

| SMILES | Activity [%] |
| --- | --- |
| O=C1CC(c2ccc([N+](=O)[O-])cc2)=NN1c1ccccc1 | 11.9 |
| CC1=NN(c2ccccc2)C(=O)C1 [EDARAVONE] | 5.7 |
| O=C(NC1=NN(c2ccccc2)C(=O)C1)Oc1ccccc1 | 11.6 |
| O=C1CC(C(F)(F)F)=NN1c1ccccc1 | 7.4 |
| O=C(NC1=NN(c2ccccc2)C(=O)C1)c1ccccc1 | 3.2 |
| CC1=NN(c2ccccc2)C(=O)C1C1CC1 (stereo not drawn) | 35.4 |

Test system: ScN2a
Assay: Antiprion activity in ScN2a cells assessed as inhibition of protease-resistant prion protein accumulation
Format: functional, cell-based
Details: Mus musculus
How it was run: as §1

| SMILES | IC50 [nM] |
| --- | --- |
| C=CC1CN2CC[C@H]1C[C@H]2[C@H](O)c1ccnc2ccc(OC)cc12 (single isomer, unassigned) [QUININE] | 10000 |
| C=C(C)C1=NN(c2ccccc2)C(=O)C1 | 158 |
| COC(=O)NC1=NN(c2ccccc2)C(=O)C1 | 6 |
| O=C1CC(c2ccc([N+](=O)[O-])cc2)=NN1c1ccccc1 | 3 |
| CC1=NN(c2ccccc2)C(=O)C1 [EDARAVONE] | > 1000 |
| CC1=NN(c2ccccc2)C(=O)C1c1ccccc1 (stereo not drawn) | 40 |
| O=C1CC(C(F)(F)F)=NN1c1ccccc1 | 398 |
| O=C(NC1=NN(c2ccccc2)C(=O)C1)c1ccccc1 | 2000 |
| O=C(NC1=NN(c2ccccc2)C(=O)C1)NC1CCCC1 | 126 |
| CC1=NN(c2ccccc2)C(=O)C1c1ccccn1 (stereo not drawn) | 79 |
| C=C[C@H]1CN2CC[C@H]1C[C@@H]2[C@@H](O)c1ccnc2ccc(OC)cc12 [QUINIDINE] | 5000 |
| CC1=NN(c2ccc(Cl)cc2)C(=O)C1 | 0.5 |
| O=C(Nc1ccccc1)C1=NN(c2ccccc2)C(=O)C1 | 398 |
| CC1=NN(c2ccccc2)C(=O)C1C(=O)c1ccccc1 (stereo not drawn) | 6 |
| CC1=NN(C2CCCCC2)C(=O)C1 | 13 |

Test system: not listed separately
Assay: Hydroxy radical scavenging activity by ESR spin-trapping method
Format: functional
Details: not given
How it was run: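 A mixture of 25 mM H2O2, 25 mM DMPO and compound was UV-irradiated. Hydroxyl radical scavenging was expressed as IC50.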

| SMILES | IC50 [nM] |
| --- | --- |
| O=C1CC(c2ccc([N+](=O)[O-])cc2)=NN1c1ccccc1 | 90 |
| CC1=NN(c2ccccc2)C(=O)C1 [EDARAVONE] | 250 |
| O=C(NC1=NN(c2ccccc2)C(=O)C1)Oc1ccccc1 | 380 |
| CC1=NN(c2ccccc2)C(=O)C1c1ccccc1 (stereo not drawn) | 790 |
| O=C1CC(C(F)(F)F)=NN1c1ccccc1 | 810 |
| O=C(NC1=NN(c2ccccc2)C(=O)C1)c1ccccc1 | 220 |
| CC1=NN(c2ccccc2)C(=O)C1C(=O)c1ccccc1 (stereo not drawn) | 610 |
| CC1=NN(c2ccccc2)C(=O)C1C1CC1 (stereo not drawn) | 720 |

Test system: not listed separately
Assay: Cytotoxicity against mouse F3 cells by MTT assay
Format: cell-based
Details: n2a #58 f3

| SMILES | Activity [nM] |
| --- | --- |
| C=C(C)C1=NN(c2ccccc2)C(=O)C1 | > 1000 |
| COC(=O)NC1=NN(c2ccccc2)C(=O)C1 | > 1000 |
| O=C1CC(c2ccc([N+](=O)[O-])cc2)=NN1c1ccccc1 | > 1000 |
| COc1ccc(C2=NN(c3ccccc3)C(=O)C2)cc1 | > 100 |
| O=C(NC1=NN(c2ccccc2)C(=O)C1)Oc1ccccc1 | > 1000 |
| CC1=NN(c2ccccc2)C(=O)C1c1ccccc1 (stereo not drawn) | > 100 |
| O=C1CC(Cc2ccccc2)=NN1c1ccccc1 | > 1000 |
| O=C1CC(C(F)(F)F)=NN1c1ccccc1 | > 1000 |
| O=C(NC1=NN(c2ccccc2)C(=O)C1)c1ccccc1 | > 1000 |
| O=C(NC1=NN(c2ccccc2)C(=O)C1)NC1CCCC1 | > 1000 |
| CC1=NN(c2ccccc2)C(=O)C1CC(C)C (stereo not drawn) | > 1000 |
| O=C1CC(c2ccccc2)=NN1c1ccccc1 | > 100 |
| CC1=NN(c2ccccc2)C(=O)C1c1ccccn1 (stereo not drawn) | > 1000 |
| COc1ccc(N2N=C(C)CC2=O)cc1 | > 100 |
| CC1=NN(c2ccc(Cl)cc2)C(=O)C1 | > 100 |
| O=C(Nc1ccccc1)C1=NN(c2ccccc2)C(=O)C1 | > 1000 |
| CC1=NN(c2ccccc2)C(=O)C1C(=O)c1ccccc1 (stereo not drawn) | > 1000 |
| CC1=NN(C2CCCCC2)C(=O)C1 | > 1000 |
| CC1=NN(c2ccccc2)C(=O)C1C1CC1 (stereo not drawn) | > 1000 |

Test system: not listed separately
Assay: Cytotoxicity against human NB69 cells by MTT assay
Format: cell-based
Details: read-out: LD50 (the source's name)

| SMILES | CC50 [nM] |
| --- | --- |
| C=C(C)C1=NN(c2ccccc2)C(=O)C1 | > 1000 |
| COC(=O)NC1=NN(c2ccccc2)C(=O)C1 | > 1000 |
| O=C1CC(c2ccc([N+](=O)[O-])cc2)=NN1c1ccccc1 | > 1000 |
| COc1ccc(C2=NN(c3ccccc3)C(=O)C2)cc1 | > 1000 |
| CC1=NN(c2ccccc2)C(=O)C1c1ccccc1 (stereo not drawn) | > 1000 |
| O=C1CC(Cc2ccccc2)=NN1c1ccccc1 | > 300 |
| O=C1CC(C(F)(F)F)=NN1c1ccccc1 | > 1000 |
| O=C(NC1=NN(c2ccccc2)C(=O)C1)c1ccccc1 | > 1000 |
| O=C(NC1=NN(c2ccccc2)C(=O)C1)NC1CCCC1 | > 1000 |
| CC1=NN(c2ccccc2)C(=O)C1CC(C)C (stereo not drawn) | > 1000 |
| O=C1CC(c2ccccc2)=NN1c1ccccc1 | > 1000 |
| CC1=NN(c2ccccc2)C(=O)C1c1ccccn1 (stereo not drawn) | > 1000 |
| COc1ccc(N2N=C(C)CC2=O)cc1 | > 1000 |
| CC1=NN(c2ccc(Cl)cc2)C(=O)C1 | > 1000 |
| O=C(Nc1ccccc1)C1=NN(c2ccccc2)C(=O)C1 | > 1000 |
| CC1=NN(c2ccccc2)C(=O)C1C(=O)c1ccccc1 (stereo not drawn) | > 1000 |
| CC1=NN(C2CCCCC2)C(=O)C1 | > 1000 |
| CC1=NN(c2ccccc2)C(=O)C1C1CC1 (stereo not drawn) | > 1000 |
